This note sets out measurements from ChEMBL document CHEMBL4251739, “Rhodanine as a Potent Scaffold for the Development of Broad-Spectrum Metallo-β-lactamase Inhibitors” (ACS Med Chem Lett, 2018).

The nature of series [1]: Inhibition of bacterial L1 expressed in Escherichia coli BL21(DE3) using cefazolin as substrate by spectrometric method. Further details: species or system Bacteria. The method, boiled down:
(§1)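 Purified enzymes, overexpressed and purified by earlier methods, assayed under steady-state conditions by UV spectrometry in 50 mM Tris, pH 7.0. Substrate for NDM-1, VIM-2 and L1 was cefazolin (50 µM), read at 262 nm. Substrate for ImiS was imipenem (60 µM), read at 300 nm. Inhibitor varied 0–50 µM; IC50 is the concentration giving 50% loss of activity.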

For series [2], the system named is Bacteria. Put plainly: Inhibition of bacterial VIM2 expressed in Escherichia coli BL21(DE3) at 50 uM using cefazolin as substrate by spectrometric method relative to control.
Series [3] concerns Bacteria. Put plainly: Inhibition of bacterial VIM2 expressed in Escherichia coli DH10B assessed as potentiation of cefazolin-induced antibacterial activity by measuring cefazolin MIC at 32 ug/ml after 16 hrs by broth micro-dilution method (reference value: 512 ug/ml). Background: Dilution methods test growth across graded concentrations, often in twofold steps.
For series [4], the system named is Bacteria. Put plainly: Inhibition of bacterial ImiS expressed in Escherichia coli DH10B assessed as potentiation of imipenem-induced antibacterial activity by measuring imipenem MIC at 32 ug/ml after 16 hrs by broth micro-dilution method (reference value: 2 ug/ml).
For series [5], the system named is Bacteria. Briefly: Inhibition of bacterial NDM1 expressed in Escherichia coli DH10B assessed as potentiation of cefazolin-induced antibacterial activity by measuring fold reduction in cefazolin MIC at 32 ug/ml after 16 hrs by broth micro-dilution method relative to cefazolin alone.
Series [6] is described as follows: Inhibition of bacterial ImiS expressed in Escherichia coli BL21(DE3) using imipenem as substrate by spectrometric method. Further details: species or system Bacteria. The method, boiled down: as §1
The nature of series [7]: Inhibition of bacterial NDM1 expressed in Escherichia coli BL21(DE3) using cefazolin as substrate by spectrometric method. Details: species or system Bacteria. The method, boiled down: as §1
The subject of series [8] is Bacteria. Put plainly: Inhibition of bacterial L1 expressed in Escherichia coli DH10B assessed as potentiation of cefazolin-induced antibacterial activity by measuring cefazolin MIC at 32 ug/ml after 16 hrs by broth micro-dilution method (reference value: 32 ug/ml). The method, boiled down: (§2)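 Dose-dependent cefazolin MIC assay against E. coli DH10B expressing L1 from a pBCSK plasmid, with varied inhibitor doses up to 256 µg/mL. Fold decrease in MIC was taken relative to cefazolin alone. Medium pH was monitored during the assay.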

For series [9], the system named is Bacteria. Briefly: Inhibition of bacterial NDM1 expressed in Escherichia coli DH10B assessed as potentiation of cefazolin-induced antibacterial activity by measuring cefazolin MIC at 32 ug/ml after 16 hrs by broth micro-dilution method (reference value: 8 ug/ml).
The test system of series [10] is Bacteria. Put plainly: Inhibition of bacterial NDM1 expressed in Escherichia coli BL21(DE3) at 50 uM using cefazolin as substrate by spectrometric method relative to control.
Series [11] relates to Bacteria. Briefly: Inhibition of bacterial ImiS expressed in Escherichia coli BL21(DE3) at 50 uM using imipenem as substrate by spectrometric method relative to control.
Series [12] deals with Bacteria. Briefly: Inhibition of bacterial VIM2 expressed in Escherichia coli DH10B assessed as potentiation of cefazolin-induced antibacterial activity by measuring fold reduction in cefazolin MIC at 32 ug/ml after 16 hrs by broth micro-dilution method relative to cefazolin alone.
The nature of series [13]: Inhibition of bacterial VIM2 expressed in Escherichia coli BL21(DE3) using cefazolin as substrate by spectrometric method. Details: species or system Bacteria. An outline of the steps:
as §1

In series [14] the test system is Bacteria. Briefly: Inhibition of bacterial L1 expressed in Escherichia coli DH10B assessed as potentiation of cefazolin-induced antibacterial activity by measuring fold reduction in cefazolin MIC at 32 ug/ml after 16 hrs by broth micro-dilution method relative to cefazolin alone. An outline of the steps:
as §2

Series [15] is described as follows: Cytotoxicity against mouse L929 cells assessed as cell viability up to 200 uM after 48 hrs by CCK8 assay relative to control. The class given is cell-based. Conditions: read-out: Activity. An outline of the steps: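 Mouse fibroblast L929 cells exposed to inhibitors at 12.5, 25, 50, 100, 200 and 400 µM working concentrations; percentage of cells maintaining viability measured.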

Bounds are passed on as bounds.

The term IC50 denotes the point on the concentration scale where inhibition reaches its midpoint. Higher therefore signals weaker potency in that assay. By inhibition is commonly meant the relative decrease from the control value, in per cent. A low value points to a response near the control. Take `O=C(O)c1ccc(N2C(=O)/C(=C/c3ccccc3)SC2=S)cc1`: the IC50 is 0.21 µM in series [1], 18.3 µM in [6] and 8.7 µM in series [7]. The inhibition with Bacteria [2] was under 50%. The MIC with Bacteria [3] stood at 512 µg/mL; in the series on Bacteria [4], 1 µg/mL; in the series on Bacteria [8], 8 µg/mL; with Bacteria [9], 1 µg/mL. In addition, in the series with Bacteria [5], the fold change (FC) was 4 to 8.
Turning to `O=C(O)c1ccc(N2C(=O)/C(=C/c3cccc4ccccc34)SC2=S)cc1`, the IC50 in series [1] worked out at 0.1 µM; in series [6], 6.9 µM. The inhibition with Bacteria [2] and in the series with Bacteria [10] was under 50% throughout. Moreover, the MIC with Bacteria [3] was found to be 512 µg/mL; in the series on Bacteria [4] it was 1 µg/mL; in the series on Bacteria [8], 8 µg/mL; in the series on Bacteria [9], 8 µg/mL.
With `O=C(O)c1ccc(N2C(=O)/C(=C/c3ccccn3)SC2=S)cc1`, the inhibition in the series with Bacteria [11] was under 50%. Besides, the half-inhibitory concentration (IC50) in series [1] was 0.21 µM; in series [13], 0.92 µM; in series [7] it was 1.13 µM. The MIC with Bacteria [3] stood at 128 µg/mL; with Bacteria [4] it was 2 µg/mL; in the series with Bacteria [8], 8 µg/mL; in the series on Bacteria [9], 2 µg/mL. Moreover, the fold change (FC) was 4 with Bacteria [12] and 4 to 8 in the series on Bacteria [5].
As to `O=C(O)c1ccc(N2C(=O)/C(=C/c3ccc(C(F)(F)F)cc3)SC2=S)cc1`, the half-maximal inhibitory concentration (IC50) in series [1] was 0.07 µM; in series [13], 2.36 µM; in series [6], 7.8 µM; in series [7] it was 10.6 µM. Besides, the MIC stood at 128 µg/mL in the series on Bacteria [3], 1 µg/mL in the series with Bacteria [4], 8 µg/mL in the series on Bacteria [8] and 4 µg/mL with Bacteria [9]. Moreover, the fold change (FC) in the series on Bacteria [12] amounted to 4.
`O=C(O)c1ccc(N2C(=O)/C(=C/c3ccc4ccccc4c3)SC2=S)cc1`: the concentration for half-maximal inhibition (IC50) in [1] was determined as 0.12 µM; in [13] it was 1.9 µM; in [6], 16.5 µM. The MIC in the series with Bacteria [3] was 128 µg/mL; with Bacteria [4] it was 1 µg/mL; in the series with Bacteria [8], 8 µg/mL; with Bacteria [9], over 64 µg/mL. For the same molecule, the fold change (FC) in the series on Bacteria [12] was 4. This molecule also came in with an inhibition in the series with Bacteria [10] of under 50%.
With `O=C(O)CN1C(=O)/C(=C/c2ccc([N+](=O)[O-])cc2[N+](=O)[O-])SC1=S`, the inhibition in the series on Bacteria [11], with Bacteria [2] and in the series with Bacteria [10] was under 50% throughout. Moreover, the fold change (FC) in the series with Bacteria [14] came to 8. In addition, the IC50 in [1] was determined as 0.1 µM. Also, the MIC amounted to 512 µg/mL in the series with Bacteria [3], 1 µg/mL in the series with Bacteria [4], 4 µg/mL with Bacteria [8] and 8 µg/mL in the series on Bacteria [9]. In [15], the viability at 48 h was determined as 80%.
With `O=C(O)CN1C(=O)/C(=C/c2ccc3ccccc3c2)SC1=S`, the inhibition in the series on Bacteria [11], with Bacteria [2] and in the series with Bacteria [10] was under 50% throughout. The molecule further came in with an IC50 in series [1] of 0.37 µM. Also, the MIC in the series on Bacteria [3] came to 512 µg/mL; with Bacteria [4], 2 µg/mL; in the series on Bacteria [8] it was 8 µg/mL; with Bacteria [9] it was 16 µg/mL.
For the molecule `O=C(O)c1ccc(N2C(=O)/C(=C/c3ccc(Cl)cc3)SC2=S)cc1`, the IC50 in series [1] was 0.07 µM; in [13], 3.6 µM; in series [6] it was 7.7 µM; in series [7], 12.2 µM. The MIC came to 128 µg/mL in the series with Bacteria [3], 1 µg/mL with Bacteria [4], 8 µg/mL in the series with Bacteria [8] and 1 µg/mL in the series with Bacteria [9]. Further, the fold change (FC) is 4 in the series with Bacteria [12] and 4 to 8 with Bacteria [5].
Turning to `O=C(O)CN1C(=O)/C(=C/c2ccccc2[N+](=O)[O-])SC1=S`, the inhibition in the series on Bacteria [11] was under 50%. Also, the fold change (FC) in the series with Bacteria [14] was determined as 8. Also, the concentration for half-maximal inhibition (IC50) in series [1] turned out to be 0.22 µM; in series [13], 16.8 µM; in [7] it was 27.4 µM. Moreover, the MIC came to 256 µg/mL with Bacteria [3], 2 µg/mL with Bacteria [4], 4 µg/mL with Bacteria [8] and 4 µg/mL in the series on Bacteria [9]. For the same molecule, in series [15], the viability at 48 h was 80%.
On to `O=C(O)CN1C(=O)/C(=C/c2ccccn2)SC1=S`, for which the concentration for half-maximal inhibition (IC50) in series [1] was 0.16 µM; in series [6], 19.1 µM. Moreover, the inhibition in the series on Bacteria [2] and with Bacteria [10] was under 50% each time. For the same molecule, the MIC in the series with Bacteria [3] came out at 512 µg/mL; in the series on Bacteria [4], 2 µg/mL; with Bacteria [8] it was 8 µg/mL; in the series with Bacteria [9] it was 8 µg/mL.
`O=C(O)c1ccc(N2C(=O)/C(=C/c3ccc(Cl)cc3Cl)SC2=S)cc1`: the concentration for half-maximal inhibition (IC50) in [1] was found to be 0.03 µM; in series [13] it was 3.5 µM; in series [6] it was 7.6 µM; in [7], 10.6 µM. Besides, the MIC in the series on Bacteria [3] came to 128 µg/mL; in the series on Bacteria [4] it was 1 µg/mL; in the series with Bacteria [8], 8 µg/mL; in the series with Bacteria [9] it was 1 µg/mL. Besides, the fold change (FC) with Bacteria [12] was 4; in the series on Bacteria [5] it was 4 to 8.
For `O=C(O)CN1C(=O)/C(=C/c2cccs2)SC1=S`, the inhibition in the series on Bacteria [11], with Bacteria [2] and in the series on Bacteria [10] was under 50% in each case. This molecule also gave an IC50 in series [1] of 0.77 µM. For the same molecule, the MIC in the series with Bacteria [3] stood at 512 µg/mL; in the series with Bacteria [4], 2 µg/mL; with Bacteria [8], 8 µg/mL; in the series on Bacteria [9] it was 8 µg/mL.
For the molecule `O=C(O)CN1C(=O)/C(=C/c2ccccc2)SC1=S`, the inhibition in the series with Bacteria [11], in the series on Bacteria [2] and in the series with Bacteria [10] was under 50% throughout. Moreover, the midpoint of inhibition in series [1], the IC50, lay at 0.32 µM. For the same molecule, the MIC with Bacteria [3] was 256 µg/mL; in the series on Bacteria [4], 2 µg/mL; with Bacteria [8], 8 µg/mL; in the series with Bacteria [9], 8 µg/mL.
